ChEMBL document CHEMBL3352590, “How a β-D-glucoside side chain enhances binding affinity to thrombin of inhibitors bearing 2-chlorothiophene as P1 moiety: crystallography, fragment deconstruction study, and evaluation of antithrombotic properties” (J Med Chem, 2014)
≈ marks a conversion by molar mass, not a printed value. Calls of active or inactive are those of the source. No cut-off for these calls is given here.

Legend:
Coagulation factor X [1] = target: T1, Coagulation factor X (Homo sapiens, UniProt P00742); assay: Inhibition of human factor10a assessed as reduction in hydrolysis of chromogenic substrate S-2765 by Cheng-Prusoff equation analysis
T1 sequence (P00742 41-179 limits assumed): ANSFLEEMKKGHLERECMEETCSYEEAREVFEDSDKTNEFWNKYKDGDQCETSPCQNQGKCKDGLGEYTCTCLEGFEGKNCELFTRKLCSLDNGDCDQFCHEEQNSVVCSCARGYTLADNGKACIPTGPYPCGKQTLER
T1 sequence (P00742 235-488 limits assumed): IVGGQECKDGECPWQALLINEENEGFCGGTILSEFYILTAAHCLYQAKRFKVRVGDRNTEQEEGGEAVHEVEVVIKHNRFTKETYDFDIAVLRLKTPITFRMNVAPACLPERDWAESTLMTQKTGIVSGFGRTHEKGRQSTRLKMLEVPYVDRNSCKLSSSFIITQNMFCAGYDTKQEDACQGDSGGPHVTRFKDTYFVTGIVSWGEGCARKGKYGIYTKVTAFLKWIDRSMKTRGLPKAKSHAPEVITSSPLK
How it was run: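 Chromogenic assay at pH 8: 2 nM human fXa with 0.04 mM S-2765, or 0.41 U/mL bovine thrombin with 0.05 mM S-2238 (final). Enzyme preincubated with inhibitor (0.01−100 nM or 0.01−100 μM, ≤1% DMSO); substrate added, A405 followed 5 min.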

Plasma [2] = assay: Profibrinolytic activity in tissue factor-induced human plasma exposed to exogenous tissue plasminogen activator assessed as time needed to lyse 50% fibrin clot by turbidimetric assay; type: functional, cell-free
How it was run: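 Turbidimetric clot lysis at 37 °C: citrated human plasma spiked with compound or vehicle, plus phospholipids, t-PA (40 ng/mL stock), Tris-NaCl pH 7.4 and TF; clotting started with CaCl2. A405 read each minute for 3 h; lysis time from clot formation to midpoint of turbid-to-clear transition, as percent of vehicle; three independent plasma samples.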

Plasma [3] = assay: Anticoagulant activity in recombinant tissue factor and procoagulant phospholipids-stimulated human citrated plasma assessed as increase in time required to generate first traces of thrombin at 2 to 10 uM by fluorometry based calibrated automated thrombography; type: functional, cell-free
How it was run: (§1)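 Pooled citrated human plasma spiked with test compounds at 0.01−10 μM or vehicle; 80 μL plasma incubated 10 min at 37 °C; thrombin generation triggered by low tissue factor, phospholipids and calcium. Lag-time, thrombin peak and endogenous thrombin potential (area under curve) read by calibrated automated thrombography and expressed as percent of vehicle control.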

[4] = Lipophilicity, logKw of the compound by RP-HPLC method; type: physicochemical
How it was run: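 RP-HPLC on C18 column at 25 °C, 1.0 mL/min, UV 288 nm; capacity factors k′ = (tR − t0)/t0 measured at MeOH volume fractions 0.8 to 0.4 in 0.05 steps; log k′w taken as the polycratic capacity factor.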

[5] = Aqueous solubility in pH 7.4 0.05 M phosphate buffer by HPLC method; type: physicochemical
How it was run: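 Excess solid (4−10 mg) in 0.05 M phosphate buffer pH 7.4 with 0.15 M KCl, shaken 1 h at 25 °C, then 15 min unshaken. Supernatant filtered and quantified by C18 HPLC (MeOH/0.05 M phosphate pH 4.5, UV 288 nm) against calibration curves of peak area.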

Plasma [6] = assay: Anticoagulant activity in recombinant tissue factor and procoagulant phospholipids-stimulated human citrated plasma assessed as inhibition of thrombin peak by fluorometry based calibrated automated thrombography; type: functional, cell-free; how it was run: as §1
[7] = Stability in 0.05 M pH 7.4 phosphate buffer containing 0.15 M KCl assessed as unhydrolyzed compound after 4 hrs at 37 degC; type: physicochemical; details: read-out: Stability
How it was run: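 10 mM acetonitrile stock diluted to 250 μM final in 0.05 M phosphate buffer pH 7.40 with 0.15 M KCl, 37 °C; samples withdrawn at t0 and fixed times, filtered and analysed by HPLC (UV 288 nm) for remaining unhydrolyzed compound.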

Prothrombin [8] = target: T2, Prothrombin (Bos taurus, UniProt P00735); assay: Inhibition of bovine thrombin assessed as reduction in hydrolysis of chromogenic substrate S-2238 by Cheng-Prusoff equation analysis
[9] = Half life in human plasma at 37 degC by HPLC method; type: ADME, cell-free
How it was run: (§2)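 10 mM ACN stock diluted to 250 μM final in preheated 37 °C human serum (lyophilized, reconstituted in water). Incubation stopped at fixed times with ice-cold ACN; remaining parent measured by HPLC; first-order half-life derived.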

Plasma [10] = assay: Anticoagulant activity in recombinant tissue factor and procoagulant phospholipids-stimulated human citrated plasma assessed as reduction in endogenous thrombin potential by fluorometry based calibrated automated thrombography; type: functional, cell-free; how it was run: as §1
Plasma [11] = assay: Anticoagulant activity in recombinant tissue factor and procoagulant phospholipids-stimulated human citrated plasma assessed as increase in time required to generate first traces of thrombin at 10 uM by fluorometry based calibrated automated thrombography; type: functional, cell-free
How it was run: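 Pooled citrated human plasma spiked with test compound or vehicle (0.01−10 μM); clotting triggered by low tissue factor, phospholipids and calcium; thrombin generation followed by calibrated automated thrombography, 80 μL plasma preincubated 10 min at 37 °C. Lag-time = time to first traces of thrombin, expressed as percent of vehicle control plasma.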

Prothrombin [12] = target: T2, Prothrombin; assay: Inhibition of bovine thrombin assessed as reduction in hydrolysis of chromogenic substrate S-2238 by Lineweaver-Burk analysis
[13] = Stability in human plasma assessed as unhydrolyzed compound after 4 hrs at 37 degC by HPLC method; type: ADME, cell-free; details: read-out: Stability; how it was run: as §2
Coagulation factor X [14] = target: T1, Coagulation factor X; assay: Inhibition of human factor10a assessed as reduction in hydrolysis of chromogenic substrate S-2765 by Lineweaver-Burk analysis
How it was run: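 Human fXa fixed at 2 nM, S-2765 varied 25−200 μM, without or with inhibitor at four concentrations, pH 8, A405 initial rates; Lineweaver−Burk (1/v vs 1/[S]) plots used to assign inhibition type.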

Prothrombin (Bos taurus) = Prothrombin (Bos taurus) (UniProt P00735); assay: Inhibition of bovine thrombin assessed as reduction in hydrolysis of chromogenic substrate S-2238 at 1 mM by Cheng-Prusoff equation analysis
Coagulation factor X [15] = target: T1, Coagulation factor X; assay: Inhibition of human factor10a assessed as reduction in hydrolysis of chromogenic substrate S-2765 at 1 mM by Cheng-Prusoff equation analysis
[16] = Homo sapiens, Plasma, read-out: EC50
[17] = Homo sapiens, Plasma, read-out: IC50

SMILES | Ki (Coagulation factor X [1]) | EC50 (Plasma [2]; [16]) | Activity (Plasma [3]) | logKw [4] | solubility [5] | IC50 (Plasma [6]) | remaining at 4 h [7] | Ki (Prothrombin [8]) | IC50 (Plasma [10]; [17]) | fold change (FC) (Plasma [11]) | inhibition (Prothrombin (Bos taurus)) | inhibition (Coagulation factor X [15]) | further results
CC(=O)OC[C@H]1O[C@@H](OCCCOc2cccc(OCc3cc(-c4ccc(Cl)s4)on3)c2NC(=O)C2CCN(C(C)C)CC2)[C@H](OC(C)=O)[C@@H](OC(C)=O)[C@@H]1OC(C)=O | 0.00025 µM | 1.8 µM | Active | 5.07 | < 1 µM | 1.2 µM | > 90% | 0.16 µM | 10 µM | 9 |  |  | half-life [9]: 2.8 h
Nc1ccccc1OCc1cc(-c2ccc(Cl)s2)on1 | 11.6 µM |  |  |  |  |  |  | 31 µM |  |  |  |  | 
CC(C)N1CCC(C(=O)Nc2c(OCCCO[C@@H]3O[C@H](CO)[C@@H](O)[C@H](O)[C@H]3O)cccc2OCc2cc(-c3ccc(Cl)s3)on2)CC1 | 9e-05 µM | 0.3 µM | Active | 3.07 | 7330 µM (≈ 5100 µg/mL) | 0.3 µM | > 90% | 0.1 µM | 3.4 µM | 15 |  |  | Ki (Prothrombin [12]): 0.096 µM; remaining at 4 h [13]: > 90%; Ki (Coagulation factor X [14]): 0.00087 µM
CC(C)N1CCC(C(=O)Nc2ccccc2)CC1 |  |  |  |  |  |  |  |  |  |  | 16% | 13% | 
Nc1c(OCCCO[C@@H]2O[C@H](CO)[C@@H](O)[C@H](O)[C@H]2O)cccc1OCc1cc(-c2ccc(Cl)s2)on1 | 6.9 µM |  |  |  |  |  |  | 133 µM |  |  |  |  | 
CC1CNc2c(cccc2S(=O)(=O)N[C@@H](CCCNC(=N)N)C(=O)N2CC[C@@H](C)C[C@@H]2C(=O)O)C1 (stereo not given in full) [ARGATROBAN] |  | 0.6 µM |  |  |  | 1.9 µM |  |  | 2.4 µM |  |  |  | 
CC(C)N1CCC(C(=O)Nc2ccccc2OCc2cc(-c3ccc(Cl)s3)on2)CC1 | 0.0006 µM |  | Active | 3.49 | 530 µM (≈ 244 µg/mL) | 10 µM | > 90% |  |  | 3 |  |  | EC50 (Plasma [2]): Not Active; remaining at 4 h [13]: > 90%; Ki (Coagulation factor X [14]): 0.00011 µM; IC50 (Plasma [10]): Not Active
Nc1c(OCCCO)cccc1OCc1cc(-c2ccc(Cl)s2)on1 | 18.3 µM |  |  |  |  |  |  | 29.8 µM |  |  |  |  | 
CC(C)N1CCC(C(=O)Nc2ccccc2OCCCO[C@@H]2[C@@H](O)[C@H](O)[C@@H](CO)O[C@H]2O)CC1 |  |  |  |  |  |  |  |  |  |  | 28% | 14% | 
COc1ccccc1NC(=O)C1CCN(C(C)C)CC1 |  |  |  |  |  |  |  |  |  |  | 0% | 16% | 
